From ChEMBL document CHEMBL3734652, “Pyrrolo[3,4-c]pyridine-1,3(2H)-diones: A Novel Antimycobacterial Class Targeting Mycobacterial Respiration” (J Med Chem, 2015)
≈ marks a conversion by molar mass, not a printed value.

Columns and labels:
[1] = test system: Mycobacterium tuberculosis; assay: Antimicrobial activity against Mycobacterium tuberculosis deltacydKO/A317T mutant under GAST/Fe medium assessed as growth inhibition after 14 days by alamar blue assay; type: functional
Summary of the method: (§1)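 Broth microdilution in GAST/Fe medium against fully virulent Mtb H37RvMa or its derived strains (cytochrome bd oxidase deletion ΔcydKO; qcrB Ala317Thr point mutant). Plates were incubated 14 days, growth was read by Alamar Blue, and MIC90 was taken as the potency value.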

[2] = test system: Mycobacterium tuberculosis; assay: Antimicrobial activity against Mycobacterium tuberculosis deltacydKO mutant under GAST/Fe medium assessed as growth inhibition after 14 days by alamar blue assay; type: functional; summary of the method: as §1

SMILES | MIC90 [1] | MIC90 [2]
CCOC(=O)c1nc(C)c2c(c1N)C(=O)N(Cc1ccccc1)C2=O | >10 µM | 0.019 µM (≈ 0.00645 µg/mL)
Cc1noc(-c2nc(C)c3c(c2N)C(=O)N(Cc2cccc(OC(F)(F)F)c2)C3=O)n1 | >10 µM | <0.019 µM
Cc1nc(C(=O)OC2CC2)c(N)c2c1C(=O)N(Cc1ccccc1)C2=O | >10 µM | 0.039 µM (≈ 0.0137 µg/mL)
COc1cccc(CN2C(=O)c3c(C)nc(-c4nc(C)no4)c(N)c3C2=O)c1 | >10 µM | 0.039 µM (≈ 0.0148 µg/mL)
CCOC(=O)c1nc(C)c2c(c1N)C(=O)N(Cc1ccccc1)C2O (configuration not stated) | >10 µM | 0.019 µM (≈ 0.00649 µg/mL)
Cc1noc(-c2nc(C)c3c(c2N)C(=O)N(Cc2cccc(Cl)c2)C3=O)n1 | >10 µM | <0.019 µM
